Activity calls are given as the source filed them. No cut-off for these calls is given here.
How the values were obtained:
HCT-116 = assay: Antiproliferative activity against human HCT-116 cells assessed as inhibition of cell proliferation measured after 48 hrs by CCK-8 assay; type: functional, cell-based; conditions: HCT-116, 48 h
Summary of the method: (§1)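 RPMI-1640 with 10% FBS, 37 °C, 5% CO2. Cells seeded at 1-3 × 10^4/well and exposed to 0.00098–64 μM (nine 4-fold steps) or 0.1% DMSO vehicle for 48 h. CCK-8 then added for 4 h; absorbance read at 450 nm. IC50 taken from dose–response curves; mean ± SD of three independent experiments.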

B16-F0 [1] = assay: Inhibition of tubulin polymerization in mouse B16-F0 cells at 40 nM measured after 6 hrs by DAPI staining based immunofluorescent assay relative to control; type: cell-based
Summary of the method: (§2)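 Fixed in 4% paraformaldehyde, permeabilized with 0.5% Triton X-100 for 15 min, goat serum blocked. Anti-tubulin antibody 2 h at 4 °C, then fluorescent secondary antibody and DAPI nuclear counterstain. Imaged by confocal microscopy.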

B16-F0 [2] = assay: Antitumour activity against mouse B16-F0 cells transplanted in C57/BL mouse assessed as decrease in tumour weight at 10 mg/kg, ip measured after 16 days in relative to control; type: functional; parameters: scale not given: the % may be the effect or the level left; conditions: time 16 day
B16-F0 [3] = assay: Antiproliferative activity against mouse B16-F0 cells assessed as inhibition of cell proliferation measured after 48 hrs by CCK-8 assay; type: functional, cell-based; conditions: B16F0, 48 h; summary of the method: as §1
[4] = Toxicity in C57/BL mouse […] with mouse B16-F0 cells assessed as kidney histology at 10 to 20 mg/kg, ip measured after 16 days by H and E staining method in relative to control; type: organism-based; conditions: in vivo, 384 h, dose 10-20 mg/kg, time 16 day
MCF7 [5] = assay: Induction of cell cycle arrest in human MCF7 cells assessed as accumulation of cells at G2/M phase measured after 48 hrs by FACS Calibur flow cytometry in relative to control; type: functional, cell-based
Summary of the method: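 MCF-7 cells plated for 24 h, then exposed to compound (5 or 10 nM; DMSO control) for 48 h. Fixed in 70% ethanol at 4 °C for 12 h, then RNase A and propidium iodide staining for 30 min. DNA content measured by flow cytometry.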

[6] = Binding affinity to pig brain tubulin at 30 degree C without preincubation; type: tissue-based, Sus scrofa
Summary of the method: (§3)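 Porcine brain tubulin purified by three assembly/disassembly cycles and phosphocellulose chromatography. Mixed with graded compound concentrations in PEM (100 mM PIPES, 1 mM EGTA, 1 mM MgCl2) with 1 mM GTP and 5% glycerol. Polymerization followed at 37 °C by light scattering at 340 nm; variants ran at 30 °C, or with 5 min preincubation before GTP addition. IC50 reported.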

A549 = assay: Antiproliferative activity against human A549 cells assessed as inhibition of cell proliferation measured after 48 hrs by CCK-8 assay; type: functional, cell-based; conditions: A549, 48 h; summary of the method: as §1
HeLa = assay: Antiproliferative activity against human HeLa cells assessed as inhibition of cell proliferation measured after 48 hrs by CCK-8 assay; type: functional, cell-based; summary of the method: as §1
[7] = Metabolic stability in human liver microsomes assessed as half life in presence of NADPH at 0.5 uM measured after 4 hrs by LC/MS method; type: ADME, Microsome
MCF7 [8] = assay: Antiproliferative activity against human MCF7 cells assessed as inhibition of cell proliferation measured after 48 hrs by CCK-8 assay; type: functional, cell-based; conditions: MCF7, 48 h
[9] = Inhibition of pig brain tubulin polymerization measured by light scattering based spectrophotometer method; type: tissue-based, Sus scrofa; summary of the method: as §3
B16-F0 [10] = assay: Induction of microtubule destabilization in mouse B16-F0 cells assessed as short and wrapped structure at 40 nM measured after 6 hrs by DAPI staining based immunofluorescent assay relative to control; type: cell-based; summary of the method: as §2
[11] = Binding affinity to pig brain tubulin at 37 degree C without preincubation; type: tissue-based, Sus scrofa; summary of the method: as §3
[12] = Binding affinity to pig brain tubulin at 37 degree C preincubated for 5 mins; type: tissue-based, Sus scrofa; summary of the method: as §3
B16-F0 [13] = assay: Inhibition of tubulin polymerization in mouse B16-F0 cells at 160 nM measured after 6 hrs by DAPI staining based immunofluorescent assay relative to control; type: cell-based; conditions: dose 40.0 nM, in the assay text read “at 40 nM” for “at 160 nM”; summary of the method: as §2
[14] = Toxicity in C57/BL mouse […] with mouse B16-F0 cells assessed as liver histology at 10 to 20 mg/kg, ip measured after 16 days by H and E staining method in relative to control; type: organism-based; conditions: in vivo, 384 h, dose 10-20 mg/kg, time 16 day
B16-F0 [15] = assay: Antitumour activity against mouse B16-F0 cells transplanted in C57/BL mouse assessed as decrease in tumour volume at 20 mg/kg, ip measured after 16 days in relative to control; type: functional; parameters: scale not given: the % may be the effect or the level left; conditions: time 16 day
MCF7 [16] = assay: Inhibition of cell migration in human MCF7 cells measured after 24 hrs by phase contrast microscopy based wound healing assay relative to control; type: functional; conditions: dose 10-40 nM
Summary of the method: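 Confluent MCF-7 monolayers, grown 24 h, scratched with a pipette tip and washed with PBS. Medium with 0, 10, 20 or 40 nM compound added. Wounds photographed by phase contrast at 0 and 24 h; migration distance measured manually.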

B16-F0 [17] = assay: Antitumour activity against mouse B16-F0 cells transplanted in C57/BL mouse assessed as decrease in tumour volume at 10 mg/kg, ip measured after 16 days in relative to control; type: functional; parameters: scale not given: the % may be the effect or the level left; conditions: time 16 day
[18] = Metabolic stability in mouse liver microsomes assessed as half life in presence of NADPH at 0.5 uM measured after 4 hrs by LC/MS method; type: ADME, Microsome
[19] = Toxicity in C57/BL mouse […] with mouse B16-F0 cells assessed as body weight loss at 10 to 20 mg/kg, ip measured after 16 days in relative to control; type: organism-based; conditions: in vivo, 384 h, dose 10-20 mg/kg, time 16 day
B16-F0 [20] = assay: Antitumour activity against mouse B16-F0 cells transplanted in C57/BL mouse assessed as decrease in tumour weight at 20 mg/kg, ip measured after 16 days in relative to control; type: functional; parameters: scale not given: the % may be the effect or the level left; conditions: time 16 day

- IC50 (HCT-116): 48 nM
- IC50 (B16-F0 [3]): 21 nM
- IC50 [6]: 2100 nM
- IC50 (A549): 3 nM
- IC50 (HeLa): 21 nM
- half-life at 0.5 µM [7]: 2.08 h
- IC50 (MCF7 [8]): 47 nM
- IC50 [9]: 2100 nM
- IC50 [11]: 2100 nM
- IC50 [12]: 1600 nM
- half-life at 0.5 µM [18]: 2 h
SMILES: COc1cc(-c2ccnc3cc(-c4ccc(C)cc4)nn23)cc(OC)c1OC
- inhibition (B16-F0 [1]): Active
- Activity (B16-F0 [2]): 38.6%
- Activity [4]: Non-Toxic
- Activity (MCF7 [5]): Active
- Activity (B16-F0 [10]): Active
- inhibition (B16-F0 [13]): Active
- Activity [14]: Non-Toxic
- Activity (B16-F0 [15]): 77.4%
- inhibition (MCF7 [16]): Active
- Activity (B16-F0 [17]): 40.1%
- Activity [19]: Non-Toxic
- Activity (B16-F0 [20]): 74.5%
